From ChEMBL document CHEMBL4270668, “Design, Synthesis, Molecular Dynamics Simulation, and Functional Evaluation of a Novel Series of 26RFa Peptide Analogues Containing a Mono- or Polyalkyl Guanidino Arginine Derivative” (J Med Chem, 2018)
Active and inactive are the calls of the source. The rule behind the calls is not given here. Starred links: 1 amine or outer side, 2 acyl side, 3 side chain; linkers in the order of their positions; H or OH if unused. Non-standard residues stand in square brackets, D forms with d. Residues, ends and D or L forms follow the SMILES beside them. X1 = C/N=C(\NCCC[C@H](N[*:1])C(=O)[*:2])N(C)C; Arg(Me2a) = CN(C)C(=N)NCCC[C@H](N)C(=O)O; Arg(Me) = CNC(=N)NCCC[C@H](N)C(=O)O

Tests used:
[1] = test system: Mus musculus; assay: Induction of insulin-induced hypoglycemia in C57Bl/6J mouse at 148 ug/kg, ip measured after 90 mins post insulin injection by insulin tolerance test; assay type: functional, organism-based; settings: 741 ug/kg, in the assay text read “741 ug/kg” for “148 ug/kg”
[2] = molecular target: T1, Pyroglutamylated RF-amide peptide receptor (Homo sapiens, UniProt Q96P65); assay: Agonist activity at human QRFPR expressed in CHO cells co-expressing Galpha16 assessed as increase Ca2+ mobilization after 3 mins by Fluo-4 AM-based scanning fluorometery; assay type: functional, cell-based
T1 sequence (Q96P65 whole entry): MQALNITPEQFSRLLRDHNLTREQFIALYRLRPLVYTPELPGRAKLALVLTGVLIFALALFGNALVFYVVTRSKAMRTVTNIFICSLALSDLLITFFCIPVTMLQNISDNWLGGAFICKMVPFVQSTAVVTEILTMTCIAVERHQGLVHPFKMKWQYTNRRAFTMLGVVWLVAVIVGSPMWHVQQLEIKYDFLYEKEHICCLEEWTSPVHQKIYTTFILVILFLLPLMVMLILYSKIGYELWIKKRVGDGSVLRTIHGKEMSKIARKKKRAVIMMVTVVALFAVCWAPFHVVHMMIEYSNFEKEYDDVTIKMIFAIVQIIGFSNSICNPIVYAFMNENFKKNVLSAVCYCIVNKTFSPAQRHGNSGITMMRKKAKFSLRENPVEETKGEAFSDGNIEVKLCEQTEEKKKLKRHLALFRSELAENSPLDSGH
Outline: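 CHO-Gα16 cells stably expressing human QRFPR, seeded at 40,000 cells/well 24 h ahead. Loaded 1 h with 2 µM Fluo-4 AM plus 0.01% pluronic acid, washed, then 30 min in HBSS with 2.5 mM probenecid and 5 mM HEPES. Compounds added at final 10^-11 to 10^-5 M; fluorescence recorded 3 min on a scanning fluorometer. EC50 from sigmoidal variable-slope fits, ≥3 experiments in triplicate.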

[3] = test system: Mus musculus; assay: Induction of insulin-induced hypoglycemia in C57Bl/6J mouse at 148 ug/kg, ip measured up to 90 mins post insulin injection by insulin tolerance test; assay type: functional, organism-based
Outline: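 Mice fasted 6 h with water available, then given i.p. human insulin 0.75 U/kg together with peptide 148 µg/kg (equimolar to 26RFa) or vehicle. Tail-vein plasma glucose read by glucometer at 0, 15, 30, 60 and 90 min. At least eight animals per group; two-way ANOVA with Tukey post-test.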

[4] = molecular target: T1, Pyroglutamylated RF-amide peptide receptor; assay: (§1) Antagonist activity at human QRFPR expressed in CHO cells co-expressing Galpha16 assessed as inhibition of 26RFa-induced Ca2+ mobilization preincubated for 15 mins followed by agonist addition measured after 3 mins by Fluo-4 AM-based scanning fluorometery; assay type: functional, cell-based
Outline: (§2)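 CHO-Gα16-hQRFPR cells loaded 1 h with 2 µM Fluo-4 AM, then incubated 15 min with graded compound. A 10^-7 M final 26RFa pulse was given during recording. Background subtracted, baseline normalized to 100%, peak fluorescence taken per concentration. IC50 from sigmoidal variable-slope fits, ≥3 experiments in triplicate. Maximal effect at 10^-4 M expressed as % inhibition of the 26RFa (10^-7 M) response.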

[5] = molecular target: T2, Pyroglutamylated RF-amide peptide receptor (Homo sapiens) (UniProt Q96P65); assay: as §1, with “mobilization at 100 uM” for “mobilization”, “fluorometery relative to 26RFa (20 to 26 residues)” for “fluorometery”; assay type: functional, cell-based; outline: as §2
T2 sequence (whole entry): T1 sequence (Q96P65 whole entry)

[6] = molecular target: T2, Pyroglutamylated RF-amide peptide receptor (Homo sapiens); assay: Antagonist activity at human QRFPR expressed in CHO cells co-expressing Galpha16 assessed as inhibition of 26RFa-induced Ca2+ mobilization at 10 uM preincubated for 30 mins followed by agonist addition measured after 3 mins by Fluo-4 AM-based scanning fluorometery; assay type: functional, cell-based
Outline: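 One-dose screen in CHO-Gα16 cells stably expressing human QRFPR, Fluo-4 AM loaded. Cells incubated 30 min with analogue at 10^-5 M, then challenged with 26RFa at 10^-7 M during fluorescence recording. Response normalized to 26RFa alone in HBSS.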

[7] = test system: Mus musculus; assay: Induction of insulin-induced hypoglycemia in C57Bl/6J mouse at 500 ug/kg, ip measured up to 90 mins post insulin injection by insulin tolerance test; assay type: functional, organism-based
Outline: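 Mice fasted 6 h, then given i.p. insulin 0.75 U/kg with 26RFa 500 µg/kg, or phosphate buffer as vehicle. Tail-vein plasma glucose measured by glucometer at 0, 15, 30, 60 and 90 min. n = 8 per group; two-way ANOVA with Tukey post-test.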

| Compound | Activity [1] | EC50 [2] [µM] | Activity [3] | IC50 [4] [µM] | Imax [5] [%] | inhibition [6] [%] | Activity [7] |
| --- | --- | --- | --- | --- | --- | --- | --- |
| CNC(=N)NCCC[C@H](NC(=O)[C@H](Cc1ccccc1)NC(=O)[C@H](CO)NC(=O)[C@H](Cc1ccccc1)NC(=O)CNC(=O)CN)C(=O)N[C@@H](Cc1ccccc1)C(N)=O (H-GGFSF[Arg(Me)]F-NH2) | Active | 0.0664 | inactive |  |  |  |  |
| CN(C)C(=N)NCCC[C@H](NC(=O)[C@H](Cc1ccccc1)NC(=O)[C@H](CO)NC(=O)[C@H](Cc1ccccc1)NC(=O)CNC(=O)CN)C(=O)N[C@@H](Cc1ccccc1)C(N)=O (H-GGFSF[Arg(Me2a)]F-NH2) |  | > 100 |  | 6.06 | 80 |  |  |
| C/N=C(\NCCC[C@H](NC(=O)[C@H](Cc1ccccc1)NC(=O)[C@H](CO)NC(=O)[C@H](Cc1ccccc1)NC(=O)CNC(=O)CN)C(=O)N[C@@H](Cc1ccccc1)C(N)=O)N(C)C (H-GGFSF[X1]F-NH2) |  | > 100 |  | 8.25 | 87.5 | 47 |  |
| H-VGTALGSLAEELNGYNRKKGGFSFRF-NH2 |  | 0.046 |  |  |  |  | Active |
